# Test results published in ChEMBL document CHEMBL1153337, “Small molecule antagonists of the gonadotropin-releasing hormone (GnRH) receptor: structure-activity relationships of small heterocyclic groups appended to the 2-phenyl-4-piperazinyl-benzimidazole template” (Bioorg Med Chem Lett, 2009).
# How the values were obtained:
# [1] = target: T1, Gonadotropin-releasing hormone receptor (Homo sapiens, UniProt P30968); test: Displacement of [125I]-(D-Trp6)-GnRH from human GnRH receptor
# T1 sequence (P30968 whole entry): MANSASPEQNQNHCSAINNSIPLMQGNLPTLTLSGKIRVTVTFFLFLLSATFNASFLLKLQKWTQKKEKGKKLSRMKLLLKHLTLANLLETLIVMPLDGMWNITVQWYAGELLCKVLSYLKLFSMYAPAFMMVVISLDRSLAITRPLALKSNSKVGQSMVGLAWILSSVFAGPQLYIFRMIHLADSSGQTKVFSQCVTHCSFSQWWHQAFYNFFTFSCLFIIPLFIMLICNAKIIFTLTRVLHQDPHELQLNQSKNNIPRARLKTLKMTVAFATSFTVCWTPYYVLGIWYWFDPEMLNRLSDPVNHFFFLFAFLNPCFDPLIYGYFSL
# Method in brief: (§1)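 Competition binding at overexpressed human or rat GnRH receptors against 125I-(D-Trp6)-GnRH; IC50 averaged from two independent experiments run in triplicate.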
# [2] = target: T2, Gonadotropin-releasing hormone receptor (Rattus norvegicus, UniProt P30969); test: Displacement of [125I]-(D-Trp6)-GnRH from rat GnRH receptor; method in brief: as §1
# T2 sequence (P30969 whole entry): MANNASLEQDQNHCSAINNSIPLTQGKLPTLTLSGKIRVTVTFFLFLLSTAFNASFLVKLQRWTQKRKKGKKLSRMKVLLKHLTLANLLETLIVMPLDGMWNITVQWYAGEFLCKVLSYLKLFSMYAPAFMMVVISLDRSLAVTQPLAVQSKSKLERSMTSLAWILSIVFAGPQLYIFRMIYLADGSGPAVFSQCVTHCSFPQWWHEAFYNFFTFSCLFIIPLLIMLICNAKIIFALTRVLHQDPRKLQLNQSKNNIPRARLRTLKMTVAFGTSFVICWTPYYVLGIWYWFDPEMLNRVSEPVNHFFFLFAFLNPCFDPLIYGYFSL
# [3] = target: T3, Gonadotropin-releasing hormone receptor (Homo sapiens) (UniProt P30968); test: Displacement of [125I]-(D-Trp6)-GnRH from human GnRH receptor at 50 nM
# T3 sequence (whole entry): T1 sequence (P30968 whole entry)
# [4] = target: CYP2D6 (Homo sapiens, UniProt P10635); test: Inhibition of CYP2D6 at 3 uM; assay type: ADME
# [5] = target: CYP3A4 (Homo sapiens, UniProt P08684); test: Inhibition of CYP3A4 at 3 uM; assay type: ADME
# [6] = Metabolic stability in rat liver microsomes assessed as half life; assay type: ADME, Microsome
# [7] = Half life in orchidectomized Sprague-Dawley rat at 20 mg/kg, po after 1 day; assay type: ADME, organism-based; parameters: dose 20 mg/kg, route oral; settings: male, in vivo
# Method in brief: (§2)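 Orchidectomized SD rats, single oral dose of 20 mg/kg in 0.4 N HCl/2% TWEEN 80; iv arm 1 mg/kg in 20% DMSO/PEG 200 for bioavailability; one-day PK study.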
# [8] = Half life in orchidectomized Sprague-Dawley rat at 1 mg/kg, iv after 1 day; assay type: ADME, organism-based; parameters: dose 1 mg/kg, route intravenous; settings: male, in vivo
# Method in brief: (§3)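 Orchidectomized SD rats, single iv dose of 1 mg/kg in 20% DMSO/PEG 200; one-day PK study.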
# [9] = Reduction in leutinizing hormone release in (D-Trp6)-GnRH-stimulated rat primary pituitary cells by RIA; assay type: functional, cell-based; settings: Pituitary gland cell
# Method in brief: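 Primary rat pituitary cells stimulated with (D-Trp6)-GnRH; compound-driven reduction of LH release read as IC50.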
# [10] = tested on: Rattus norvegicus; test: AUC (0 to alpha) in orchidectomized Sprague-Dawley rat at 20 mg/kg, po after 1 day; assay type: ADME, organism-based, Plasma; parameters: dose 20 mg/kg, route oral; settings: in vivo, 24 h; method in brief: as §2
# [11] = Volume of distribution at steady state in orchidectomized Sprague-Dawley rat at 1 mg/kg, iv after 1 day; assay type: ADME, organism-based; parameters: dose 1 mg/kg, route intravenous; settings: male, in vivo, read-out: Vdss; method in brief: as §3
# [12] = target: T1, Gonadotropin-releasing hormone receptor; test: Antagonist activity at human recombinant GnRH receptor expressed in HEK293 cells assessed as reduction in (D-Trp6)-GnRH-stimulated IP production by whole cell assay; assay type: functional, cell-based
# Method in brief: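 Whole-cell assay, cells stimulated with (D-Trp6)-GnRH; compound-driven reduction of inositol phosphate read as IC50.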
# [13] = target: CYP2C9 (Homo sapiens, UniProt P11712); test: Inhibition of CYP2C9 at 3 uM; assay type: ADME
# [14] = Solubility at pH 7.4; assay type: physicochemical; settings: buffer
# [15] = tested on: Rattus norvegicus; test: Oral bioavailability in orchidectomized Sprague-Dawley rat at 20 mg/kg after 1 day; assay type: ADME, organism-based; settings: in vivo, 24 h; method in brief: as §2
# [16] = Metabolic stability in rat liver microsomes assessed as compound remaining at 1 uM after 15 mins; assay type: ADME, Microsome; settings: read-out: Stability
# Sequence of CYP2C9 (P11712 whole entry): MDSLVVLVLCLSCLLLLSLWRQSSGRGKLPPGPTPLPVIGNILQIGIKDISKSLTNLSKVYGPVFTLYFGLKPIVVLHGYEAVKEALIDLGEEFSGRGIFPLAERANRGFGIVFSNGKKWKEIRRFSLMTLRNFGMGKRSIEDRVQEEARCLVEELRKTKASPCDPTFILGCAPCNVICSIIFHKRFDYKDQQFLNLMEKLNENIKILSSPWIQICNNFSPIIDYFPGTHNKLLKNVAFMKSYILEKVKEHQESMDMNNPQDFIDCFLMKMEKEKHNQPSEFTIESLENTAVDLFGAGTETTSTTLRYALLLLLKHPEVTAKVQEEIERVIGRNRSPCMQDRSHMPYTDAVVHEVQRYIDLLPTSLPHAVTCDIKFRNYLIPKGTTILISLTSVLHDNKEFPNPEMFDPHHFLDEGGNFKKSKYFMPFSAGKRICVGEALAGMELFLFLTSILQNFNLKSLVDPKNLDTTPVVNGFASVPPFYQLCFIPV
# Sequence of CYP2D6 (P10635 whole entry): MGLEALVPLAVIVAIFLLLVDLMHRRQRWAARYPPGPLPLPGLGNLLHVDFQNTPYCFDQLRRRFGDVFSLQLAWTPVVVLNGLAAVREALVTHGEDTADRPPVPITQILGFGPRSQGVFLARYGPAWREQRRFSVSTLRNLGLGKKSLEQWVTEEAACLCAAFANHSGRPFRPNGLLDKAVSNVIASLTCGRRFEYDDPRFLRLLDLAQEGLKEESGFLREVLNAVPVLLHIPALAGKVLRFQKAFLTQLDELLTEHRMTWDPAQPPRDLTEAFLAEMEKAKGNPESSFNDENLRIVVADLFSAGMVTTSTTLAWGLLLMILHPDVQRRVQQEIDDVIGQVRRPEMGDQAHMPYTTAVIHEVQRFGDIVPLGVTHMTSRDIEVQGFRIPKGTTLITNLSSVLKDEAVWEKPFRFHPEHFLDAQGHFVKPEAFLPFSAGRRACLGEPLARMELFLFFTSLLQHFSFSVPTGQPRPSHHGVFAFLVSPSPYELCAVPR
# Sequence of CYP3A4 (P08684 whole entry): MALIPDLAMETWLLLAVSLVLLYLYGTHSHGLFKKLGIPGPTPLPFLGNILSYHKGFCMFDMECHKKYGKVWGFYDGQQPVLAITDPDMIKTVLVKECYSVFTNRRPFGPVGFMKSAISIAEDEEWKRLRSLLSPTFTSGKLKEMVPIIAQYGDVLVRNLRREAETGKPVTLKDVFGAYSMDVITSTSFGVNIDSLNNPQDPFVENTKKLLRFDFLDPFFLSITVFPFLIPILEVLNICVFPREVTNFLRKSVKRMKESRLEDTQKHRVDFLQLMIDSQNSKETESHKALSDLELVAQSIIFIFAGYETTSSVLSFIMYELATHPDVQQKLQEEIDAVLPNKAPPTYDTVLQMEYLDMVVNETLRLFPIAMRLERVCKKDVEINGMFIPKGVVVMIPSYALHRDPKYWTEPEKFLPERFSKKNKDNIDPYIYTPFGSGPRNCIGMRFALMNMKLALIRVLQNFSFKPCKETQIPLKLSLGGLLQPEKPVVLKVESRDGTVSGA
SMILES,IC50 [1],IC50 [2],Activity [3],further results
Cc1nc(C)c(CN2CCN(c3cccc4[nH]c(-c5ccc(C(C)(C)C)cc5)nc34)CC2)s1,27 nM,,,
CCCn1c(CC)nc(CN2CCN(c3cccc4[nH]c(-c5ccc(C(C)(C)C)cc5)nc34)CC2)c1C,29 nM,57 nM,,
CC(C)(C)c1ccc(-c2nc3c(N4CCN(Cc5ccc[nH]5)CC4)cccc3[nH]2)cc1,,,7%,
CC(C)(C)c1ccc(-c2nc3c(N4CCN(Cc5cccs5)CC4)cccc3[nH]2)cc1,,,24%,
CCCCn1cnc(C)c1CN1CCN(c2cccc3[nH]c(-c4ccc(C(C)(C)C)cc4)nc23)CC1,,,67%,
Cc1n[nH]c(C)c1CN1CCN(c2cccc3[nH]c(-c4ccc(C(C)(C)C)cc4)nc23)CC1,68 nM,,,
CC(C)(C)c1ccc(-c2nc3c(N4CCN(Cc5ccsc5)CC4)cccc3[nH]2)cc1,,,6%,
CCc1nc(C)c(CN2CCN(c3cccc4[nH]c(-c5ccc(C(C)(C)C)cc5)nc34)CC2)s1,20 nM,120 nM,,
Cc1c(CN2CCN(c3cccc4[nH]c(-c5ccc(C(C)(C)C)cc5)nc34)CC2)ncn1C(C)C,19 nM,61 nM,,
CCc1nc(C)sc1CN1CCN(c2cccc3[nH]c(-c4ccc(C(C)(C)C)cc4)nc23)CC1,,,26%,
Cc1ccc(CN2CCN(c3cccc4[nH]c(-c5ccc(C(C)(C)C)cc5)nc34)CC2)o1,705 nM,,,
CCc1nc(C)c(CN2CCN(c3cccc4[nH]c(-c5ccc(C(C)(C)C)cc5)nc34)CC2)o1,37 nM,320 nM,,
Cc1nc(C)c(CN2CCN(c3cccc4[nH]c(-c5ccc(C(C)(C)C)cc5)nc34)CC2)o1,31 nM,740 nM,,
CCc1nc(CN2CCN(c3cccc4[nH]c(-c5ccc(C(C)(C)C)cc5)nc34)CC2)c(C)o1,27 nM,550 nM,,
CCCCc1nc(C)c(CN2CCN(c3cccc4[nH]c(-c5ccc(C(C)(C)C)cc5)nc34)CC2)s1,,,4%,
CCc1nc(CN2CCN(c3cccc4[nH]c(-c5ccc(C(C)(C)C)cc5)nc34)CC2)c(C)n1CC,8 nM,49 nM,,half-life [6]: 12 min; IC50 [9]: 296 nM; IC50 [12]: 13 nM; solubility [14]: 25 µg/mL
Cc1nc(CN2CCN(c3cccc4[nH]c(-c5ccc(C(C)(C)C)cc5)nc34)CC2)c(C)s1,21 nM,,,
CC(C)(C)c1ccc(-c2nc3c(N4CCN(Cc5ccco5)CC4)cccc3[nH]2)cc1,,,12%,
CCn1cc(CN2CCN(c3cccc4[nH]c(-c5ccc(C(C)(C)C)cc5)nc34)CC2)c(=O)[nH]c1=O,,,,"inhibition at 3 µM [4]: 0%; remaining at 0.25 h, 1 µM [16]: 12%; inhibition at 3 µM [5]: 74%; half-life [6]: 5 min; IC50 [9]: 59 nM; inhibition at 3 µM [13]: 34%; solubility [14]: 13 µg/mL"
CCCn1c(CC)nc(C)c1CN1CCN(c2cccc3[nH]c(-c4ccc(C(C)(C)C)cc4)nc23)CC1,57 nM,120 nM,,
CCCCn1cnc(CN2CCN(c3cccc4[nH]c(-c5ccc(C(C)(C)C)cc5)nc34)CC2)c1C,46 nM,49 nM,,inhibition at 3 µM [4]: 21%; inhibition at 3 µM [5]: 84%; half-life [6]: > 30 min; IC50 [9]: 570 nM; IC50 [12]: 71 nM; inhibition at 3 µM [13]: 53%; solubility [14]: 3 µg/mL

# More lines, main results first:
IC50 [1],IC50 [2],Activity [3],SMILES,further results
18 nM,41 nM,,CCCn1cc(CN2CCN(c3cccc4[nH]c(-c5ccc(C(C)(C)C)cc5)nc34)CC2)nc1C,inhibition at 3 µM [4]: 13%; inhibition at 3 µM [5]: 85%; half-life [6]: 25 min; half-life [7]: 174 min; half-life [8]: 54 min; IC50 [9]: 240 nM; AUC [10]: 3830 ng·h/mL; Vd [11]: 0.2 L/kg; IC50 [12]: 43 nM; inhibition at 3 µM [13]: 19%; solubility [14]: 55 µg/mL; F [15]: 100%
,,6%,Cn1cccc1CN1CCN(c2cccc3[nH]c(-c4ccc(C(C)(C)C)cc4)nc23)CC1,
33 nM,98 nM,,Cn1cnc(CN2CCN(c3cccc4[nH]c(-c5ccc(C(C)(C)C)cc5)nc34)CC2)c1,
90 nM,850 nM,,Cc1ncoc1CN1CCN(c2cccc3[nH]c(-c4ccc(C(C)(C)C)cc4)nc23)CC1,
22 nM,250 nM,,CCc1cc(CN2CCN(c3cccc4[nH]c(-c5ccc(C(C)(C)C)cc5)nc34)CC2)n(C)n1,
23 nM,310 nM,,Cc1cc(CN2CCN(c3cccc4[nH]c(-c5ccc(C(C)(C)C)cc5)nc34)CC2)n(C)n1,
,,40%,CC(C)(C)c1ccc(-c2nc3c(N4CCN(Cc5ncc[nH]5)CC4)cccc3[nH]2)cc1,
26 nM,58 nM,,CCCCc1nc(CN2CCN(c3cccc4[nH]c(-c5ccc(C(C)(C)C)cc5)nc34)CC2)cn1C,
,,26%,CC(C)(C)c1ccc(-c2nc3c(N4CCN(Cc5nccs5)CC4)cccc3[nH]2)cc1,
10 nM,51 nM,,CCn1cc(CN2CCN(c3cccc4[nH]c(-c5ccc(C(C)(C)C)cc5)nc34)CC2)nc1C,
38 nM,450 nM,,Cc1nn(C)c(C)c1CN1CCN(c2cccc3[nH]c(-c4ccc(C(C)(C)C)cc4)nc23)CC1,
18 nM,78 nM,,CCc1nc(CN2CCN(c3cccc4[nH]c(-c5ccc(C(C)(C)C)cc5)nc34)CC2)cn1C,
11 nM,69 nM,,CCc1nc(CN2CCN(c3cccc4[nH]c(-c5ccc(C(C)(C)C)cc5)nc34)CC2)cn1CC,
7.5 nM,28 nM,,Cc1nc(CN2CCN(c3cccc4[nH]c(-c5ccc(C(C)(C)C)cc5)nc34)CC2)c[nH]1,inhibition at 3 µM [4]: 14%; inhibition at 3 µM [5]: 85%; half-life [6]: > 30 min; IC50 [9]: 250 nM; IC50 [12]: 44 nM; inhibition at 3 µM [13]: 23%; solubility [14]: 46 µg/mL
,,20%,CC(C)(C)c1ccc(-c2nc3c(N4CCN(Cc5ccoc5)CC4)cccc3[nH]2)cc1,
12 nM,47 nM,,CCCn1cnc(CN2CCN(c3cccc4[nH]c(-c5ccc(C(C)(C)C)cc5)nc34)CC2)c1C,
10 nM,34 nM,,Cc1nc(CN2CCN(c3cccc4[nH]c(-c5ccc(C(C)(C)C)cc5)nc34)CC2)cn1C,inhibition at 3 µM [4]: 3%; inhibition at 3 µM [5]: 66%; half-life [6]: 9 min; IC50 [9]: 300 nM; IC50 [12]: 23 nM; inhibition at 3 µM [13]: 12%; solubility [14]: 51 µg/mL
,,32%,CCn1nc(CN2CCN(c3cccc4[nH]c(-c5ccc(C(C)(C)C)cc5)nc34)CC2)cc1C,
43 nM,350 nM,,CCc1cc(CN2CCN(c3cccc4[nH]c(-c5ccc(C(C)(C)C)cc5)nc34)CC2)nn1C,
83 nM,,,Cc1cc(CN2CCN(c3cccc4[nH]c(-c5ccc(C(C)(C)C)cc5)nc34)CC2)nn1C,
,,25%,Cn1nccc1CN1CCN(c2cccc3[nH]c(-c4ccc(C(C)(C)C)cc4)nc23)CC1,
21 nM,290 nM,,CC(C)(C)c1ccc(-c2nc3c(N4CCN(Cc5cnc[nH]5)CC4)cccc3[nH]2)cc1,
